According to the EternaBench riboswitch data:

Test system: MS2 coat protein
Test: apparent Kd, MS2 coat protein; higher = weaker binding; RNA-MaP array; FMN 200 µM where present
Outline: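 The apparent Kd is reported as the median of filtered per-cluster binding-curve fits. To get these curves, designs transcribed by stalled E. coli RNA polymerase on Illumina sequencing-chip clusters were titrated with SNAP-549-labelled MS2 coat protein from 0.7 or 1.5 nM, doubling to 3 µM. Titrations were run without and then with constant ligand in 100 mM Tris-HCl pH 7.5, 80 mM KCl, 4 mM MgCl2, BSA, DTT, yeast tRNA and Tween-20, and green signal was normalised to red-channel RNA signal and control-cluster median Fmax.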

[1] = designed as: ON switch for flavin mononucleotide, no ligand
[2] = ligand present: flavin mononucleotide, designed as: ON switch for flavin mononucleotide
[3] = designed as: OFF switch for flavin mononucleotide, no ligand
[4] = ligand present: flavin mononucleotide, designed as: OFF switch for flavin mononucleotide

Sequence | apparent Kd [1] [nM] | apparent Kd [2] [nM] | apparent Kd [3] [nM] | apparent Kd [4] [nM]
GGACAUUUACAGAAGGGCAAUUUAUUUAUUGAUUAUUUAGUUCUGUUUUGCAGGAUAUGUUUUACAUGAGGAUCACCCAUGUCC | 66.8 | 36.2 | – | –
GGAAGUCAAAGACUUCCUUAACGAACAUGAGGAUCACCCAUGUAGGAUAUGCUACUCAAAGAGUAGCAGAAGGACAUGUGUCUU | – | – | 32.1 | 168
UUAGCAACAUGAGGAUCACCCAUGUAGGAUAUCGCUAUUGUAAUCAUGAAACAUGAUUACAAUAGCGAGAAGGACAUAUGCUUU | – | – | 13.9 | 14.9
AGCUGGUGACAGCAUCGAGCUUAACAUGAGGAUCACCCAUGUAGAAGGCUGUACGGUUACCGUACAGAGGAUAUACAUAGCUCG | – | – | 6.79 | 7.04
AAAUCUCAGAUAGGAUAUAUAGGAUAACUUAAGACCUAACAUGAGGAUCACCCAUGUGAUUAUUCGUAGAAGGAUCAUUGACCC | 166 | 175 | – | –
UUGGACGUCCUAGGAUAUGUAGGAUAUUCCUACAUGAGGAUCACCCAUGUUGACAUGGAAGAAGGACAGAAGGACGAUGUCCAU | 551 | 71.3 | – | –
GGUGCGAUGUAGAAGGCAGAUCUGAUUCAGAUCUGAGGAUAUACAUGAGGAUCACCCAUGUAAACGCACCGCACGAGAGUGCAA | – | – | 6.6 | 8.12
GAAGAUGGUGAGGAUAUCAUUAACCACAUCGGAUGAGAAGGUACCACAUGAGGAUCACCCAUGUACAUAUUACU | – | – | 22.4 | 22.9
AGUGUCAUCGAGAAGGCCUCAUGACAUGAGGAUCACCCAUGUUAGCAUGGGAGGAUAUCGAUGAUACAGCUACGUUUCGUAGCA | 170 | 51.4 | – | –
UAUGCACAUGAGGAUCACCCAUGUGAGGAUAUAGGUCGUGUGCGUUCACGCAUCGUACUUAGAAGGCACUGCGG | – | – | 46.9 | 92.5
CAUAAGAUAGGAUAUACAGGCCCGUCUUCAUAUUGAUCCCGACAUGAGGAUCACCCAUGUAGAAGGAUCAUAUG | – | – | 13.5 | 13.4
UUUAUGGGACAGAAGGGCAAUUUCUUUAAUUAUUAUUUAAAACAUCAUUGCAGGAUAUGUAUAACAUGAGGAUCACCCAUGUAC | 36.2 | 12.2 | – | –
CCACGAGACUAAGGAUAUGGAGUGUCAACAUAAAACAUGAGGAUCACCCAUGUAAAGAGUACAAUUCAGAAGGUAGAGACGUGG | 21.9 | 21.5 | – | –
AGAUUACGAGGAUAUCGAGUUUAGUACAUGAGGAUCACCCAUGUUAUCCAGGUCUCGUUUCGAGAAGGCGUGAUUC | – | – | 256 | 92.3
CACAAGAAAGUCGAAGGUUGAAGUAGAAGGACUACAACAUGACAUGAGGAUCACCCAUGUGCUAAGUAGGAUAUGCUUUAAUCG | – | – | 5.63 | 5.47
CUUAGACAUGAGGAUCACCCAUGUGAGGAUAUGAUGCGAUCGUCGAAAGACGAUAGCAUCAGAAGGUACAAAUG | – | – | 86 | 67
CGGUCGAUGUAAGGAUAUCGACUGGAAUACAGUCGAGAAGGUACAUGAGGAUCACCCAUGUAAUCCAAUAAUAAAUAACGACCG | – | – | 12.6 | 22.5
CCUAAGGACACAGGAUAUAGCGUGGUUGCUGGGCUCCAACGGCGAGCGGCGCUAGAAGGGUGACCACAUGAGGAUCACCCAUGU | 532 | 162 | – | –
UUAUACAUUCGAGGAUAUCGGAGAGAAAUCUUUCGAGAAGGCGAUUCAUGAUGUAUUAUCCUGGACAUGAGGAUCACCCAUGUA | 96.8 | 76.9 | – | –
AAGUAAGGAGGAUAUACGUCAUAGACCGCAAUAUGUCAUAGACAUGAGGAUCACCCAUGUAGAAGGCUUUAACA | – | – | 34.7 | 26.2
GCAUGGAAAGUGAGGAUAUACCACUGGAUACAGUGGUAGAAGGCACAUGAGGAUCACCCAUGUCUCUACCAUGC | – | – | 13.6 | 30.8
AUAGUUAGUAUAGAUGAGGGCAGCAGAAGGCAAUAUGCUUGUGCCGACAUGAGGAUCACCCAUGUUGAGGAUAUGCGUCCUUCG | – | – | 6 | 16.9
CAAUCACCCUCAUGUACCUGAGGACAUGAGGAUCACCCAUGUAAGGAUAUAGCCAUUAAAUCUAACUAGAAGGUAUAAAUAACC | – | – | 1010 | 523
GUCGGAAACGACAAUGAUAGGACUGAGGAUAUACAUAAGUAAGUCCACACAUGAGGAUCACCCAUGUAGAAGGCAGUCCUAUCU | – | – | 21.9 | 187
CGGUAAACCACAGGAUAUGGCUAGCAUAGCUAGCCAGAAGGGUGGUCGAAACCAUGUAAAUACAUGAGGAUCACCCAUGUAUCC | 501 | 52.6 | – | –
UAUGGUAAAGUCAGGAUAUACGUACGUCGUUCUAGGUAGAAGGGACAUGAGGAUCACCCAUGUAUGAUAGUGUU | – | – | 46.5 | 42.8
AAGCCUAAUGAGAAGGUGUGUAUAAAUUAUAUACAAGGAUAUCGGUCAAGCAUGAAAACAUGAGGAUCACCCAUGUUAAGGCUU | 5.82 | 5.51 | – | –
GUCGACCUAUUCGUCAGACUCUCACAGGAUAUACGAUACACAUGAGGAUCACCCAUGUAGAUAACGUAGAAGGGUGAUUCCGGU | 66.7 | 27.7 | – | –

Sequence | apparent Kd [1] [nM] | apparent Kd [2] [nM] | apparent Kd [3] [nM] | apparent Kd [4] [nM]
CCAUGCGGAUGAGGAUAUUCAUCCAUGAGGAUAGAAGAAGGCAUACAUGAGGAUCACCCAUGUAUACGCAUGAGGAUCCCUUAC | – | – | 27.3 | 22.3
GUGACGAAUGUAGGAUAUGCUGAGGAAUACUCAGCAGAAGGACAUGAGGAUCACCCAUGUACUAAUAGUGAUAAUAAACGUCAC | – | – | 15.6 | 77.6
UCAUUUAUUACAGGAUAUGUUAGUAUACAGUUGUUUGGUUAUUACAUAUUAACAGAAGGGUAGAACAUGAGGAUCACCCAUGUA | 95.7 | 52.3 | – | –
GGACGUCCCAUUAACAUGAGGAUCACCCAUGUCAAAAGACAUGAGGAUAUGCAUCCUAAUUGGAUGCAGAAGGCAUGGACGUCC | 1180 | 87.3 | – | –
AUGCUUCACACAGGAUAUACAUGAGGAUCACCCAUGUGUCCACAGUAGCUGACACGAGCUACGCGGUAGAAGGGUGUGAAGCAU | – | – | 18.5 | 61.2
AGCUAGUCAGGAUAUACGUAAAUGUCGAAAGACGUAUUGGGACAUGAGGAUCACCCAUGUAGAAGGGACUAGCA | – | – | 27.2 | 108
AAGGAGUGAGGAUAUGCUGCUCGUCACUUGCGUGAUGAGUAGCAGAAGGCACAUGAGGAUCACCCAUGUAAAGA | – | – | 44.9 | 54.5
AAACAUGUCCGAGGAUAUCUGGAAACAUUUUCAAGAGAAGGCGGACAUGAGGAUCACCCAUGUCUCUCCUCAUCAAGUACAAAU | – | – | 7.33 | 46.3
UUAGGCGACCAGAAGGGUGACAUGAGGAUCACCCAUGUAGAUGUGUUCCCGCUUGGGAGCCGUCCACAGGAUAUGGUUGGUUAG | 35.7 | 16.8 | – | –
GUAGCAAUCGGAGGAUAUUCAUGAUACAUGAGGAUCACCCAUGUUAAUAUGGGAGAAGGCCGAUUGCUACAAGAGCGAAAGCUC | 47.9 | 8.05 | – | –
UGAGACCUCACAGGAUAUGCUGGACUUUGUCCAGCAGAAGGGUGAAAACAUGAGGAUCACCCAUGUAUGGUCUCCAAAUUUAAG | 191 | 12.7 | – | –
GUGGUCAGACAUGAGGAUCACCCAUGUGGAAUAAAUAAGGUUUAGGAUAUGGAAUAUAGGAUAUACCAGAAGGAAGGGUUGGUG | 125 | 135 | – | –
UGGGAUGGCUAGAAGGCUCCGUAUACUAAAGGGAGAGGAUAUGGCACAUGAGGAUCACCCAUGUGUACCUGUAGGUGAUCCACA | – | – | 276 | 70
GGAUAGGACAGAGGAUAUACGUGCUAGAAAUACUAGCAAAAUUUCCUCACAUGAGGAUCACCCAUGUAGAAGGCUGUCCUAUCG | – | – | 14.5 | 542
GUAUUGAUAACAGGAUAUAUGAGUCCUACAUGAGGAUCACCCAUGUAGGUGAUCAGCCGUGAUUAGUAGAAGGGUUAUCAAUAC | 12.5 | 5.98 | – | –
AAGAAGUCAGGAUAUACAUGAGGAUCACCCAUGUAAAAGAAAGAAAAGGGAAAGAAAAGUAGAAGGGACAAGAA | – | – | 26.7 | 32.2
AUACCACGAGGAUAUCGUCUAUAAUACAUGAGGAUCACCCAUGUUAUAUAUGUAAUGUUUCGAGAAGGCGUGUUUU | – | – | 16.6 | 12.9
GUAGAGAUUACAUGAGGAUCACCCAUGUCAGAACGGGUAAUCAGAAGGUAUUAUUAGAGAAAGGGUAAGGAUAUGAUUUUUUAU | 735 | 617 | – | –
GUGGUCAGACAUGAGGAUCACCCAUGUGGAAUAAAUAAGGACAAGGAUAUGGAAUAUAGGAUAUACCAGAAGGUGUGGUUGGUG | 70 | 86 | – | –
UUUUAACAUGAGGAUCACCCAUGUGAGGAUAUCGAAAUUUAUAUUUAUAUUUAUAUAUCGAGAAGGCACAUUUU | – | – | 128 | 127
CUCACGUUAGUAGGAUAUCCGACAUGAGGAUCACCCAUGUCACUACGCCUCAAGGGAAGGUGUAAGGAGAAGGGCUGAUAAAUA | 178 | 88.3 | – | –
AUACUCAUGUAAGGAUAUGCGGCCGUUUCGGCUGCAGAAGGUACUAUAAUACAUGAGGAUCACCCAUGUCUCUCGCAUUGCGAG | 556 | 61.4 | – | –
GUAGCUAUCGGAGGAUAUUCAUAGCGGAAACGGACAUGAGGAUCACCCAUGUGGCGAAAGCCUUGGGAGAAGGCCGAUAGCUAC | 39.6 | 8.1 | – | –
AUGCUAGUGUGAGGAUAUUAGGCUACAUGAGGAUCACCCAUGUUGAUCAUGAGGAUCACCCAUGAUAAGAAGGUACAUUAGCAU | – | – | 88.1 | 108
AUAUCUAUAUCAGGAUAUGGACAGGCCUGUCCGUAUUGAGACAGUAACAUGAGGAUCACCCAUGUCCAGAAGGGAUCGAUAUAU | – | – | 38.6 | 41.8
ACAUGAGGAUCACCCAUGUUUGCAUAGGAUAUUGAGGAUUAGGGAUGUUUUUUUGGAUUUGCCCACAAGAAGGAUGUAUGUUUU | 8.56 | 7.96 | – | –
GUGUGCUGAGGAUAUACAGAGGAAGAUAAGAUAAGAUAAUGACAUGAGGAUCACCCAUGUAGAAGGCAGAGUGU | – | – | 29.7 | 42.4
